The list is not random: actives were taken first. Their share in the collection is about 2.5%.
NTR1 ag: agonists of human NTR1, primary screen, imaging, U2OS cells, beta-arrestin-GFP, high content. NTR1-U2OS beta-arrestin-GFP spot imaging, agonist mode. AID 493036, 2011. 0.17% of 330,000 active. Neurotensin receptor type 1 (Homo sapiens), P30989. activation, % at 20 µM;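 active = activation at or above 40% of the spot to cytoplasm intensity ratio, with at least 20 cells analyzed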
Rev-erbA mod: modulators of Rev-erb alpha DNA binding, primary screen, biochemical, FITC-DNA, fluorescence polarization, uHTS; Rev-erbα–FITC-DNA binding, 90 min; activity, % at 10 µM; 0.79% of 370,000 active; AID 1259318, 2017;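 active = activity above about 14%, limit read from the data; passing the limit was not always enough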
PG9 binder: binders of HIV-1 gp120 antibody PG9, primary screen, biochemical, TR-FRET | HIV-1 gp120 / PG9 antibody interaction | TR-FRET gp120-PG9 antibody binding | inhibition, % at 6.7 µM | 0.43% of 360,000 active; in the data active = inhibition above about 8.5%
MC4R barr agon: MC4R agonists recruiting beta-arrestin, primary screen, cell-based, luminescence, agonist arm of biased-ligand search | Melanocortin receptor 4 (Homo sapiens), P32245 | U2OS MC4R beta-arrestin complementation; percent of melanotan II response, DMSO zero | activation, % at 8.9 µM | 0.98% of 360,000 active | AID 540308, 2011;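 active = activation above a per-plate cutoff, the mean activation of sample wells on that plate plus 3 SD, cut at about 8% in these data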
Target sequence (P32245 whole entry, looked up): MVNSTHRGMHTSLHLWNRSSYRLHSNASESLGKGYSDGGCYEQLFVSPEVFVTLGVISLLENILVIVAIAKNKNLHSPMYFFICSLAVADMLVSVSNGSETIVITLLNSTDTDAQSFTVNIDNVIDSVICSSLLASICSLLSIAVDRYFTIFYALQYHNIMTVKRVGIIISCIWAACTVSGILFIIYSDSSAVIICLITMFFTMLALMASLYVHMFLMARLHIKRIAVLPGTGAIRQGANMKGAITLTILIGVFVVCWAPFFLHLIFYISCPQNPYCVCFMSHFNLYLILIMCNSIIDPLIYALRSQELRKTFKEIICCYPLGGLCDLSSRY
MC4R antagonist: MC4R antagonists of cAMP signaling, primary screen, cell-based, TR-FRET, antagonist arm of biased-ligand search; Melanocortin receptor 4 (Homo sapiens), P32245; MC4R-expressing cells, MTII-stimulated cAMP, LANCE TR-FRET; inhibition, % at 6.5 µM; 0.48% of 360,000 active; AID 540295, 2011;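 active = inhibition above its plate's cutoff, the mean of tested wells on that plate plus 3 SD, cut at about 29% in these data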
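Material: U2OS-MC4R stable cell line | Reagent: Melanotan II challenge after compound preincubation | Doses: One concentration, 6.5 µM nominal | Incubation: 30-min compound preincubation, 1-h Melanotan II challenge, 1-h detection, room temperature | Signal: TR-FRET cAMP assay | Replicates: One well per compound, no replicates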
MC4R barr ag: MC4R beta-arrestin agonists, retest, confirmation, cell-based, luminescence, U2OS; shares compounds with MC4R barr agon; U2OS MC4R beta-arrestin recruitment; scaled DMSO 0%, Melanotan II 100%; activation, % at 8.9 µM; 31% of 2,400 active; AID 602192, 2012;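 active = mean activation across replicates above the hit cutoff set in the earlier primary screen, cut at about 8% in these data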
MOR-DOR barr ag: agonists of MOR-DOR heterodimerization, counter-screen for MC4R biased agonist project, cell-based, luminescence; shares compounds with MC4R barr agon; U2OS PathHunter beta-arrestin, beta-gal luminescence; percent of deltorphin B response, DMSO zero; activation, % at 9.2 µM; 5.8% of 2,400 active; AID 602194, 2012;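 active = mean activation across replicates exceeds the hit threshold derived in the earlier primary screen, cut at about 18% in these data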
Each line names hits and unclear results; the compound was inactive in the other large screens (follow-up assays come after a bar, where shown).

COc1cccc(N(C(=O)c2cnccn2)C(C(=O)NC2CCCCC2)c2ccc(Cl)cc2)c1 (stereo unspecified)	none
Cc1c(Cc2ccccc2)sc(NC(=O)c2ccco2)c1C(N)=O	MC4R barr agon 9.7 | MC4R barr ag inactive | MOR-DOR barr ag inactive
C=CCn1c(COc2cc(C)ccc2C(C)C)nnc1SCC(=O)c1c(N)n(C)c(=O)n(C)c1=O	MC4R barr agon 9.7 | MC4R barr ag inactive | MOR-DOR barr ag inactive
Cc1nc2c(sc(=S)n2Cc2ccco2)c(=O)n1CC(=O)Nc1cc(F)ccc1F	MC4R barr agon 12 | MC4R barr ag inactive | MOR-DOR barr ag inactive
O=C(CCCCCn1c(=S)[nH]c2cc3c(cc2c1=O)OCO3)N1CCN(c2ccccc2)CC1	none
CSc1ccc(/C=C(/Sc2nnc(-c3ccccc3)o2)C(=O)O)cc1	MC4R barr agon 22 | MC4R barr ag inactive | MOR-DOR barr ag inactive
C/C(=N\Nc1nc2ccccc2[nH]1)c1ccc2c(c1)OCO2	MC4R barr agon 15.4 | MC4R barr ag inactive | MOR-DOR barr ag inactive
CCOC(=O)/C(=C/c1c(C)n(C)c2ccc([N+](=O)[O-])cc12)C(C)=O	none
COc1ccc(NC(=O)OCCN2CCCC23CCC(c2ccccc2)CC3)cc1 (stereo unspecified)	none (no result: NTR1 ag, PG9 binder, MC4R barr agon, MC4R antagonist)
CC(=O)C(c1ccccc1)C(c1ccccc1)C(C)[N+](=O)[O-] (stereo unspecified)	MC4R barr agon 21 | MC4R barr ag inactive | MOR-DOR barr ag inactive
Cc1nn(Cc2c(Cl)cccc2Cl)c(C)c1NC(=O)c1sc2ccccc2c1Cl	MC4R barr agon 45 | MC4R barr ag inactive | MOR-DOR barr ag inactive
Cc1cc(Oc2cccnc2)ccc1NC(=O)Cc1c(C)[nH]c2ccccc12	none (no result: NTR1 ag, MC4R barr agon, MC4R antagonist)
CCOc1ccc(-c2cc(CCCC(=O)NCCc3ccc(OC)c(OC)c3OC)no2)cc1	MC4R barr agon 24 | MC4R barr ag inactive | MOR-DOR barr ag inactive
CCN(CC)CC(=O)Nc1cccc2c1C(=O)c1ccccc1C2=O	MC4R barr agon 11 | MC4R barr ag inactive | MOR-DOR barr ag inactive
CCCCCCn1c(=O)n2n(c1=O)[C@@H]1CN(S(=O)(=O)c3ccc(C)cc3)C[C@]1(O)[C@@H](OC(=O)NCc1ccccc1)C2	MC4R barr agon 10 (no result: NTR1 ag) | MC4R barr ag 8.5 | MOR-DOR barr ag inactive
CCOC(=O)Cc1nc(N2CCN(C(=O)C3CCCO3)CC2)c2c(C)c(C(=O)OCC)sc2n1 (stereo unspecified)	none (no result: NTR1 ag, PG9 binder, MC4R barr agon, MC4R antagonist)
COC(=O)c1cn(-c2ccc3c(c2)[C@@]2(CC(=O)N(C)C2c2ccccc2)C(=O)N3CC(C)C)nn1 (stereo partly specified)	none (no result: NTR1 ag, PG9 binder, MC4R barr agon, MC4R antagonist)
COc1ccc(CN(C)C(=O)c2cc(S(=O)(=O)Nc3ccccc3F)ccc2C)c(OC)c1	MC4R barr agon 12 | MC4R barr ag inactive | MOR-DOR barr ag inactive
O=C(/C=C/c1ccc2c(c1)OCCCO2)c1ccccc1O	none
C[C@@H]1O[C@@H](n2c3ccc(Cl)cc3c3ccc4c5cc(Cl)ccc5[nH]c4c32)[C@H](O)[C@H](O)[C@H]1O	none (no result: NTR1 ag, PG9 binder, MC4R barr agon, MC4R antagonist)
COC(=O)C1CCN(C2CN(Cc3cn(Cc4ccc(C(F)(F)F)cc4)nn3)S(=O)(=O)C2)CC1 (stereo unspecified)	none (no result: NTR1 ag, MC4R barr agon, MC4R antagonist)
Cc1cc(NC(=O)c2sccc2C)n(-c2nc3ccccc3[nH]2)n1	none
CCOc1ccc(N)c(SSc2cc(OCC)ccc2N)c1	MC4R barr agon 11 | MC4R barr ag inactive | MOR-DOR barr ag inactive
CCCCCCCCN1C(=O)[C@@H](CC(=O)N2CCN(C(=O)C3CC3)CC2)C[C@@]2(C(=O)OC)C1=C[C@H](C(C)(C)C)O[C@@H]2C	none (no result: NTR1 ag, MC4R barr agon, MC4R antagonist)
CCc1c(C)sc(NC(=O)Cn2nc(C(F)(F)F)c3c2CCCC3)c1C#N	MC4R barr agon 10 | MC4R barr ag inactive | MOR-DOR barr ag inactive
Clc1ccc(Cn2ncc3c(N4CCN(c5ccccc5)CC4)ncnc32)cc1	MC4R barr agon 11.4 (no result: NTR1 ag) | MC4R barr ag 16.8 | MOR-DOR barr ag inactive
Cc1ccc(/C=C2\SC(=S)N(CCC(=O)NNC(=O)c3ccccc3O)C2=O)cc1	none
CCOC(=O)c1c(NC(=O)Cn2nc(C(F)F)cc2C(F)F)sc(C)c1C	none
Cc1nnnn1/C(=C\c1ccccc1)C(=O)OCC(=O)Nc1cccc(S(=O)(=O)N(C)C)c1	none
Cc1ccc(NC(=O)Cn2c(O)c(N=NC(=O)c3cc4ccccc4cc3O)c3ccccc32)cc1	MC4R barr agon 12.3 (no result: NTR1 ag) | MC4R barr ag inactive | MOR-DOR barr ag 41.1
COc1ccc(/C=N\NC(=O)c2ccc([N+](=O)[O-])cc2)cc1COc1c(F)c(F)cc(F)c1F	none
CC(C)c1ccc(NC(=O)Cn2ncn3c(cc4ccccc43)c2=O)cc1	MC4R barr agon 12 | MC4R barr ag inactive | MOR-DOR barr ag inactive
CC1CCC2(CC1)CCC2NCc1ccc(Cl)c(Cl)c1 (stereo unspecified)	none (no result: NTR1 ag, PG9 binder, MC4R barr agon, MC4R antagonist)
Cc1ccc(N2C(=O)/C(=C/c3cccnc3)SC2=S)cc1	MC4R barr agon 15 | MC4R barr ag inactive | MOR-DOR barr ag inactive
CC(=O)O[C@]1(C(C)=O)CCC2C3C[C@H](C)C4=CC(=O)CC[C@]4(C)C3CC[C@@]21C (stereo partly specified)	none (no result: NTR1 ag, PG9 binder, MC4R barr agon, MC4R antagonist)
Cc1cccc(Cn2cc3c(=O)n(Cc4cccc(F)c4)nc-3c3ccccc32)c1	MC4R barr agon 17 | MC4R barr ag inactive | MOR-DOR barr ag inactive
c1ccc2c(c1)oc1c(Nc3ccc4c(c3)OCO4)ncnc12	MC4R barr agon 11 | MC4R barr ag inactive | MOR-DOR barr ag inactive
CC(=O)c1nn(-c2cccc(Br)c2)cc1C(=O)c1ccc(C)cc1	MC4R barr agon 35 | MC4R barr ag inactive | MOR-DOR barr ag inactive
CCC(=O)NC(Nc1sc2c(c1C(=O)OC)CCCC2)(C(F)(F)F)C(F)(F)F	MC4R barr agon 14.6 | MC4R barr ag inactive | MOR-DOR barr ag inactive
COc1ccc(NC(=O)Nc2cccc(Cl)c2Cl)c(OC)n1	MC4R barr agon 23 | MC4R barr ag inactive | MOR-DOR barr ag inactive
COc1ccc(NC(=O)CN(C)C(=O)/C=C/c2ccc(OCc3ccccc3)cc2)cc1	MC4R barr agon 19 | MC4R barr ag inactive | MOR-DOR barr ag inactive
Cc1cccc(Nc2nnc(SCC(=O)NC(=O)Nc3ccc4c(c3)OCCO4)s2)c1	MC4R barr agon 22 | MC4R barr ag 11 | MOR-DOR barr ag inactive

Compound activity from PubChem.
